The list is not random: actives were taken first. Their share in the collection is about 2.3%.
TAAR1 antagonist – human TAAR1 antagonism; Q96RJ0; CHO RD-HGA16 TAAR1, Fluo-8 calcium fluorescence, antagonist; inhibition, % at 3 µM; 360,000 compounds, 1.5% hits;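 active = inhibition above a per-plate cutoff, the mean inhibition of test compounds on that plate plus 3 SD, cut at about 49% in these data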;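 note: 0% = DMSO plus EC80 beta-PEA response and 100% = DMSO alone without agonist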
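test system = CHO RD-HGA16 cells bearing hTAAR1 | replication = singlicate | controls = DMSO-only wells and EC80 β-PEA-stimulated wells | reagent = EC80 β-phenethylamine stimulus | read-out basis = percent inhibition of PEA-evoked calcium signal, max/basal emission ratio | schedule = seeding 17-24 h prior, 75-min 37 °C, 30-min RT dye loading | signal = kinetic Fluo-8 calcium fluorescence measurement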
OXTR agonist – activates the human oxytocin receptor | P30559 | CHO-OTR cells, Fluo-8 calcium fluorescence; normalized: DMSO 0%, oxytocin 100% | activation, % at 3 µM | 320,000 compounds, 0.32% hits;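 active = activation above the mean of all tested compounds plus 3 SD, cutoff set per screening run, cut at about 20% in these data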;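 note: peak over basal fluorescence ratio from a 100 s FLIPR kinetic read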
Target sequence (P30559 whole entry, looked up): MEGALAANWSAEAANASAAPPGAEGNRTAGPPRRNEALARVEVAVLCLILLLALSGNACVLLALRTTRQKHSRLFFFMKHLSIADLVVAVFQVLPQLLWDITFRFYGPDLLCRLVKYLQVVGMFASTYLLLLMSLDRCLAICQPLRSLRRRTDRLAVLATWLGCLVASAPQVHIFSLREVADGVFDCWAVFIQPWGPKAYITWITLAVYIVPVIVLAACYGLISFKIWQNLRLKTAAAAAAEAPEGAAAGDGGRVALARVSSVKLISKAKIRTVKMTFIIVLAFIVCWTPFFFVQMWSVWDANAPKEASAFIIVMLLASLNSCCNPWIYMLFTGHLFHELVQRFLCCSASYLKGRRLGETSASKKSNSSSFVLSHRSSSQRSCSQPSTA
V1aR counter – activates human V1a receptor in oxytocin agonist counter-screen; 320,000 compounds, 0.25% hits; AID 2797; CHO-V1R cells, Fluo-8 calcium fluorescence, agonist mode; 0% DMSO, 100% 3 nM vasopressin; P37288; activation, % at 3 µM;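 active = activation above the mean activation of all tested compounds plus 3 SD, per screening run, cut at about 20% in these data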;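 note: signal is peak over basal fluorescence ratio across a 100 second FLIPR read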
TAAR1 agonist – human TAAR1 agonism; Q96RJ0; CHO RD-HGA16 TAAR1, Fluo-8 calcium fluorescence; vehicle wells 0%, saturating PEA agonist 100%; activation, % at 3 µM; 360,000 compounds, 0.99% hits; AID 624467;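 active = activation above the mean activation of all test compounds in the run plus 3 SD, cut at about 38% in these data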
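System: CHO-derived RD-HGA16 cells with stable Gα16 and human TAAR1 / Times: 17-24 h plating, Fluo-8 75 min 37 °C, 30 min RT / Technique: calcium-sensitive Fluo-8 signal, excitation 470-495, emission 515-575 nm / Measure: % activation relative to PEA EC100 response / Benchmarks: DMSO and PEA EC100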
OXTR potentiate – potentiators of human oxytocin receptor. AID 2445. CHO-OTR cells, Fluo-8 calcium fluorescence, potentiator mode; 0% = oxytocin EC15, 100% = EC100. 320,000 compounds, 0.061% hits. activation, % at 3 µM;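 active = activation above that plate's cutoff, the mean activation of tested compounds plus 3 SD, cut at about 6.6% in these data, passing the limit was not always enough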;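 note: 100% uses oxytocin at 75 nM as the full agonist control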
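Assay system: CHO cell line stably expressing human OTR. Reagent: EC15 oxytocin agonist. Dosing: single dose, 3.0 µM nominal final compound concentration. Timing: compound 6 min at room temperature before oxytocin, 100 s read. Signal: kinetic Fluo-8 calcium fluorescence. Controls: oxytocin EC15 low and EC100 high.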
* = called active by the depositor; ! = not active in a repeat.

`NC(Cc1ccccc1)c1csc(Nc2ccccn2)n1` (configuration not stated) gave TAAR1 antagonist 12 and TAAR1 agonist 6.
`COc1ccc(Cc2c(O)[nH]c(=O)[nH]c2=O)c(OC)c1` gave TAAR1 antagonist -15, OXTR agonist 0, V1aR counter -1, TAAR1 agonist 1 and OXTR potentiate -1.
Cc1ccc(S(=O)(=O)NP(=O)(Oc2ccccc2)Oc2ccccc2)cc1 was read as TAAR1 antagonist -12, OXTR agonist 1, V1aR counter -1, TAAR1 agonist 7 and OXTR potentiate 5.
For CCN(CC)c1ccc(/C=C2\C(=O)NC(=S)N(C)C2=O)o1 the results were TAAR1 antagonist -5, OXTR agonist 22*, V1aR counter 23*, TAAR1 agonist 18 and OXTR potentiate -4.
For CCOC(=O)C(NC(=O)CC)(Nc1ccc(C(O)(C(=O)OCC)C(F)(F)F)cc1C)C(F)(F)F (configuration not stated) the results were TAAR1 antagonist -3, OXTR agonist 0, V1aR counter 0, TAAR1 agonist 1 and OXTR potentiate -13.
Screening COc1ccc(-n2nnnc2C(c2ccccc2OC(F)(F)F)N2CCC(n3c(=O)[nH]c4ccccc43)CC2)cc1 (configuration not stated) returned TAAR1 antagonist 31 and TAAR1 agonist 0.
`O=C(O)C(O)(c1ccc(Cl)cc1)C1(O)CCCC1` (configuration not stated) gave TAAR1 antagonist -2 and TAAR1 agonist 3.
`Clc1ccc(COC(Cn2ccnc2)c2ccc(Cl)cc2Cl)c(Cl)c1` (configuration not stated) gave TAAR1 antagonist 53*!, OXTR agonist 1, V1aR counter 0, TAAR1 agonist 19 and OXTR potentiate -4.
Screening NC(Cc1ccc(Cl)cc1)c1csc(Nc2ccccn2)n1 (configuration not stated) returned TAAR1 antagonist 29 and TAAR1 agonist 44*.
`CCC(=NCCc1c[nH]c2ccccc12)c1c(O)n(C)c(=O)n(C)c1=O` gave TAAR1 antagonist 50*, OXTR agonist 19, V1aR counter 10, TAAR1 agonist 13 and OXTR potentiate -6.
Screening COc1ccc(N2C(=O)/C(=C/C=C/c3ccccc3[N+](=O)[O-])C(=O)NC2=S)cc1 returned TAAR1 antagonist -5 and TAAR1 agonist 0.
Screening CN1CC(C(=O)c2cccs2)C(c2ccc(Cl)cc2)C1 (configuration not stated) returned TAAR1 antagonist -23, OXTR agonist 2, V1aR counter 1, TAAR1 agonist 1 and OXTR potentiate -1.
`COC(=O)C1=C(c2ccc(F)cc2OCc2ccccc2)C[C@@H]2CC[C@H]1N2C(=O)NCc1ccc(Br)cc1` gave TAAR1 antagonist 51*, OXTR agonist 2, V1aR counter 3, TAAR1 agonist 12 and OXTR potentiate -4.
COc1ccc(C(c2nnnn2-c2ccc3c(c2)OCCO3)N2CCC(n3c(=O)[nH]c4ccccc43)CC2)cc1 (configuration not stated) was read as TAAR1 antagonist 59* and TAAR1 agonist 20.
For CCC1(Oc2ccccc2)C(=O)NC(=O)NC1=O the results were TAAR1 antagonist 2 and TAAR1 agonist 2.
Screening CS(=O)(=O)N1Cc2cc(Br)ccc2-n2nncc2C1 returned TAAR1 antagonist -44 and TAAR1 agonist 2.
Screening Cc1[nH]c2ccc(OC(F)(F)F)cc2c1CCNCc1ccc(Cl)cc1 returned TAAR1 antagonist 35 and TAAR1 agonist 38*.
Cc1cc(C)cc(N2C(=O)NC(=O)/C(=C\c3cccn3-c3ccccc3)C2=O)c1 was read as TAAR1 antagonist 47, OXTR agonist -2, V1aR counter 0, TAAR1 agonist 43* and OXTR potentiate -7.
